Here are results for five compounds from ChEMBL document CHEMBL2429840, “The lignan (-)-hinokinin displays modulatory effects on human monoamine and GABA transporter activities” (J Nat Prod, 2013).

Active and inactive are the calls of the source. The rule behind the calls is not given here.

For data set [1], the target named is T1, Sodium-dependent noradrenaline transporter (Homo sapiens, UniProt P23975). The experiment in a line: Inhibition of human NET expressed in MDCK cells using [3H]-norepinephrine as substrate at 200 uM after 10 mins by scintillation counting. The format is cell-based.
T1 sequence (P23975 whole entry): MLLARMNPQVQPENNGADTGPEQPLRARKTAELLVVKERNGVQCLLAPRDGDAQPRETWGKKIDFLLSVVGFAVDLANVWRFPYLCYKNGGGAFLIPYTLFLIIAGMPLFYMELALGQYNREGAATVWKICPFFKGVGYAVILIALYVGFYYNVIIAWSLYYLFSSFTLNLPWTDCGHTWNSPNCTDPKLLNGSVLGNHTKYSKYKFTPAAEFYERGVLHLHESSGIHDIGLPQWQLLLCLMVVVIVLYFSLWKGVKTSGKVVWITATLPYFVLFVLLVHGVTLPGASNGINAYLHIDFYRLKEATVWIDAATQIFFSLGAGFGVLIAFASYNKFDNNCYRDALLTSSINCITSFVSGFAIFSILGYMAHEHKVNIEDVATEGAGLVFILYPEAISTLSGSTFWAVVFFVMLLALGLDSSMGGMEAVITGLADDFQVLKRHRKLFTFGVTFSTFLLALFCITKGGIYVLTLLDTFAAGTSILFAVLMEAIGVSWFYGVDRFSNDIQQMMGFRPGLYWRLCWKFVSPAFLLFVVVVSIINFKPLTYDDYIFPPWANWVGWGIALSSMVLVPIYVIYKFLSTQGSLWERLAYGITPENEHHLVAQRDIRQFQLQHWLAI
Data set [2] deals with Sodium-dependent serotonin transporter (Homo sapiens, UniProt P31645). In words: Inhibition of human SERT expressed in MDCK cells using [3H]-serotonin as substrate after 10 mins by scintillation counting. The format is cell-based. The essentials: (§1)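 Transfected MDCK cells were washed with PBS-CM and preincubated 10 min at room temperature with compound (0.2–200 or 0.5–500 μM) or vehicle. Uptake of 50 nM radiolabeled substrate then ran for 10 min at room temperature, with RO 41-0960 added for dopamine. Naive MDCK background was subtracted. IC50 came from nonlinear regression of three independent assays run in triplicate.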
Chain of Sodium-dependent serotonin transporter (P31645 whole entry): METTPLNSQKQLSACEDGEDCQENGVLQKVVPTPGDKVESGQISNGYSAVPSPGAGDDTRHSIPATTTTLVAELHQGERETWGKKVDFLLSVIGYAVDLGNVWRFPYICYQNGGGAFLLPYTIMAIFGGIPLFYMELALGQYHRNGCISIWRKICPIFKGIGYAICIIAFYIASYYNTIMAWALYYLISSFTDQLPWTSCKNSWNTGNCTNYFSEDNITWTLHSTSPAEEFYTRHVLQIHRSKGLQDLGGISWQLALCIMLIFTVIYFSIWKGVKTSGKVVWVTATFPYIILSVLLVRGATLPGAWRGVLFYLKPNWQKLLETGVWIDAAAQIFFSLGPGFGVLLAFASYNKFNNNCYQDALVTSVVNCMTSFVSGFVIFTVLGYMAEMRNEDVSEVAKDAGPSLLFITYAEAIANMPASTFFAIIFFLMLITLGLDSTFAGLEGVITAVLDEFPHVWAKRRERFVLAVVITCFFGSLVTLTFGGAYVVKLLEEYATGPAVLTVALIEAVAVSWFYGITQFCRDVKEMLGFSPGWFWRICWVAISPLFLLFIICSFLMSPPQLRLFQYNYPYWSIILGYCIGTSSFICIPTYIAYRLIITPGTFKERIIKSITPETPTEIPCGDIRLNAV

Data set [3] has as its target T2, Sodium-dependent dopamine transporter (Homo sapiens, UniProt Q01959). In words: Inhibition of human DAT expressed in MDCK cells using [3H]-dopamine as substrate after 10 mins by scintillation counting. The format is cell-based. The essentials: as §1
In data set [4] the target is T3, Sodium- and chloride-dependent GABA transporter 1 (Homo sapiens, UniProt P30531). In words: Inhibition of GAT-1 (unknown origin). The method, boiled down: (§2)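 Transporter transiently expressed in COS-7 cells, with compound tested in dose–response (EAATs at 0.5–500 μM) against vehicle. Nonspecific uptake from empty-vector (pcDNA3) COS-7 sister cultures was subtracted. IC50 came from nonlinear regression of at least three independent experiments run in triplicate.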
Target sequence in this assay (P30531 whole entry, looked up): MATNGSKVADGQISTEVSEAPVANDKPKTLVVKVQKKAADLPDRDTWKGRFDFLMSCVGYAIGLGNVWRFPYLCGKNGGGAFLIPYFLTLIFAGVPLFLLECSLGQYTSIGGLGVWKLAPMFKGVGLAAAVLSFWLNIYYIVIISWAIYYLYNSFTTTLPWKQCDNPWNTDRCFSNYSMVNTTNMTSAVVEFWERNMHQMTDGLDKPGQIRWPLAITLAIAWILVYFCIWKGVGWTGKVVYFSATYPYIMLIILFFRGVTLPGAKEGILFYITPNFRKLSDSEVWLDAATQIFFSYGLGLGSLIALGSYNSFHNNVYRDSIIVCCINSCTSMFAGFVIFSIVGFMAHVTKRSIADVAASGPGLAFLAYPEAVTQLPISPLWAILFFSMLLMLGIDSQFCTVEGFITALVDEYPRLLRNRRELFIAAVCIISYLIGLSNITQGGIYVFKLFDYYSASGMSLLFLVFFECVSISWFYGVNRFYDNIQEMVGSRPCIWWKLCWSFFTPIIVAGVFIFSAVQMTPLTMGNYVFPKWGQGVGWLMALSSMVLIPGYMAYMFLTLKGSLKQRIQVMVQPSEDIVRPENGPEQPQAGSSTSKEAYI

Data set [5] can be described thus: Toxicity in Wistar rat peripheral blood micronucleus.
Data set [6] concerns the target T3, Sodium- and chloride-dependent GABA transporter 1. The experiment in a line: Activity at GAT1 (unknown origin) expressed in african green monkey COS7 cells assessed as GABA release at 0.5 to 500 uM after 10 mins using [3H]-GABA pretreated for 1 hr before compound addition followed by wash out by reversed transport efflux assay. The note with it: COS-7. The format is cell-based. The essentials:
(§3)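 Reverse-transport efflux of preloaded substrate: hDAT in MDCK GFP-hDAT cells, hNET and GAT-1 in transiently transfected COS-7 cells. Compound tested at 0.5–500 μM against vehicle (basal) release. Non-radiolabeled substrate served as the positive control for assay integrity.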
Target sequence in this assay (P30531 whole entry, looked up): as above

Data set [7] addresses T1, Sodium-dependent noradrenaline transporter. In words: Activity at human NET expressed in african green monkey COS7 cells assessed as norepinephrine release at 0.5 to 500 uM after 10 mins using [3H]-norepinephrine pretreated for 1 hr before compound addition followed by wash out by reversed transport efflux assay. The data set is classed as cell-based. The note with it: COS-7. The method, boiled down: as §3

In data set [8] the target is T2, Sodium-dependent dopamine transporter. In words: Activity at human DAT expressed in MDCK cells assessed as dopamine release at 0.5 to 500 uM after 10 mins using [3H]-dopamine pretreated for 1 hr before compound addition followed by wash out by reversed transport efflux assay. The format is cell-based. The method, boiled down:
as §3

The target of data set [9] is T3, Sodium- and chloride-dependent GABA transporter 1. The experiment in a line: Allosteric modulation of GAT-1 (unknown origin) expressed in african green monkey COS7 cells using [3H]-GABA as substrate at 20 uM. The format is cell-based. The note with it: COS-7. The essentials:
(§4)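 Cells were preincubated with or without 20 μM compound for 10 min at room temperature. Uptake then ran with eight concentrations of unlabeled/radiolabeled substrate mix, in triplicate. Dopamine (99.9%:0.1%, 45 nM–100 μM) was used in hDAT MDCK cells and GABA (99.95%:0.05%) in GAT-1 COS-7 cells. Nonspecific uptake was subtracted, Michaelis–Menten Vmax/KM were fitted, and n≥3 independent assays were analysed by paired t-test.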
Target sequence in this assay (P30531 whole entry, looked up): as above

For data set [10], the target named is T2, Sodium-dependent dopamine transporter. In words: Non-competitive inhibition of human DAT expressed in MDCK cells using [3H]-dopamine as substrate. The format is cell-based. The essentials:
as §4

Data set [11] concerns the target T3, Sodium- and chloride-dependent GABA transporter 1. The experiment in a line: Non-competitive inhibition of GAT-1 (unknown origin) expressed in african green monkey COS7 cells using [3H]-GABA as substrate. The format is cell-based. As to conditions: COS-7. The method, boiled down: as §4
Target sequence in this assay (P30531 whole entry, looked up): as above
The target of data set [12] is T4, Sodium- and chloride-dependent glycine transporter 1 (Homo sapiens, UniProt P48067).
T4 sequence (P48067 whole entry): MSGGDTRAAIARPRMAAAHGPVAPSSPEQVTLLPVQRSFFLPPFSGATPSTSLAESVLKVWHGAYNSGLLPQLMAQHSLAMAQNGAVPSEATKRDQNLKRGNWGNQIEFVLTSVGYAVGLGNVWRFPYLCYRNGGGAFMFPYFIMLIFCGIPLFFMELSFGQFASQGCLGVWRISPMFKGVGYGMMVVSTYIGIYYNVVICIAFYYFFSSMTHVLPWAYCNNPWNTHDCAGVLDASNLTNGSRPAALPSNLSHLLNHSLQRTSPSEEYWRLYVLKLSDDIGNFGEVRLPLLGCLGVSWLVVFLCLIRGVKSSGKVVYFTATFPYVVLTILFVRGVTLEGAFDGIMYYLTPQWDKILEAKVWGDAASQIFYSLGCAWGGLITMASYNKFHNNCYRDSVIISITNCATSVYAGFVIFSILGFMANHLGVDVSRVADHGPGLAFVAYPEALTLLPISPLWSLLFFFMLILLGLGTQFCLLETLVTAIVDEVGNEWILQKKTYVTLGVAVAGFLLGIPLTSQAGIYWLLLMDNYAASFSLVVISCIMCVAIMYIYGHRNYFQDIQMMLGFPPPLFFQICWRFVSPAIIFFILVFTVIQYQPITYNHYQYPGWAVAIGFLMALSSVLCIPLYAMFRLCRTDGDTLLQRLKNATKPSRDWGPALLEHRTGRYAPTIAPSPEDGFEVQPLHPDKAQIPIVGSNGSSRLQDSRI
In words: Inhibition of GlyT1 (unknown origin) expressed in MDCK cells using [3H]-glycine as substrate after 10 mins by scintillation counting. The data set is classed as cell-based. The method, boiled down:
as §1

Data set [13] concerns the target T5, Excitatory amino acid transporter 3 (Homo sapiens, UniProt P43005).
T5 sequence (P43005 whole entry): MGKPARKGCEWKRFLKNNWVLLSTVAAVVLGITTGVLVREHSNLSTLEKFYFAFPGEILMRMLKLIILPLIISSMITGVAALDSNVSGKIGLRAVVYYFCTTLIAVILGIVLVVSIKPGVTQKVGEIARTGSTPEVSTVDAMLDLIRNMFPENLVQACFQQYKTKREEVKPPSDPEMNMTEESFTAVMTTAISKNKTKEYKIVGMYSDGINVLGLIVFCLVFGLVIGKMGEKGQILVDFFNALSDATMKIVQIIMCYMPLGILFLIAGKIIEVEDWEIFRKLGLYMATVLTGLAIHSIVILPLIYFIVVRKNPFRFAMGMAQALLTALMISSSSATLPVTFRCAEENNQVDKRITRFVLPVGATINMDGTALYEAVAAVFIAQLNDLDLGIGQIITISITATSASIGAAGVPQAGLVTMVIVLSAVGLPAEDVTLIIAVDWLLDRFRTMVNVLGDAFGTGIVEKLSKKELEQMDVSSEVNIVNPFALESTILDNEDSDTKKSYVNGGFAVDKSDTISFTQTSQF
The experiment in a line: Inhibition of EAAT3 (unknown origin) expressed in african green monkey COS7 cells using [3H]-glutamic acid as substrate after 10 mins by scintillation counting. The data set is classed as cell-based, COS-7. The essentials:
as §2

The target of data set [14] is Excitatory amino acid transporter 2 (Homo sapiens, UniProt P43004). The experiment in a line: Inhibition of EAAT2 (unknown origin) expressed in african green monkey COS7 cells using [3H]-glutamic acid as substrate after 10 mins by scintillation counting. The data set is classed as cell-based, COS-7. The method, boiled down:
as §2

Data set [15] addresses Excitatory amino acid transporter 1 (Homo sapiens, UniProt P43003). In words: Inhibition of EAAT1 (unknown origin) expressed in african green monkey COS7 cells using [3H]-glutamic acid as substrate after 10 mins by scintillation counting. The data set is classed as cell-based, COS-7. The method, boiled down: as §2
In data set [16] the target is T6, Sodium- and chloride-dependent GABA transporter 3 (Homo sapiens, UniProt P48066).
T6 sequence (P48066 whole entry): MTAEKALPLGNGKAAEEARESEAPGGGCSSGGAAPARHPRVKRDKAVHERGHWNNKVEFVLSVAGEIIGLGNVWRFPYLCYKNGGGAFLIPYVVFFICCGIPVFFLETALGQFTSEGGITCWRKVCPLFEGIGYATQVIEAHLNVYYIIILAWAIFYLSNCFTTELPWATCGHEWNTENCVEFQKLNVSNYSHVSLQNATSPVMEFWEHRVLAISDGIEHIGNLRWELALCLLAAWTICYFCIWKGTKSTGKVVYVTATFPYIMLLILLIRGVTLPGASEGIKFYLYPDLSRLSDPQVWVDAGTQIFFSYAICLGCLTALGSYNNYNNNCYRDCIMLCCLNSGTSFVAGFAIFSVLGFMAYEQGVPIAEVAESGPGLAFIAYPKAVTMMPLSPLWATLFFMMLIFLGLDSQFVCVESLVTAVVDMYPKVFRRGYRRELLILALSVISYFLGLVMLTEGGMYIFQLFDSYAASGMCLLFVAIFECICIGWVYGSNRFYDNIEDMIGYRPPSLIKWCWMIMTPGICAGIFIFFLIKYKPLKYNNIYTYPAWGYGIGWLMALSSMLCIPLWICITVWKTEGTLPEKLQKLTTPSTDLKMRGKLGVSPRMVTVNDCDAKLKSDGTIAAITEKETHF
The experiment in a line: Inhibition of GAT-3 (unknown origin) expressed in african green monkey COS7 cells using [3H]-GABA as substrate after 10 mins by scintillation counting. The format is cell-based, COS-7. The essentials: as §2

Data set [17] addresses T3, Sodium- and chloride-dependent GABA transporter 1. The experiment in a line: Inhibition of GAT-1 (unknown origin) expressed in african green monkey COS7 cells using [3H]-GABA as substrate after 10 mins by scintillation counting. The data set is classed as cell-based, COS-7. The essentials: as §2
Target sequence in this assay (P30531 whole entry): as the sequence (P30531 whole entry, looked up) above
Data set [18] deals with T1, Sodium-dependent noradrenaline transporter. In words: Inhibition of human NET expressed in MDCK cells using [3H]-norepinephrine as substrate after 10 mins by scintillation counting. The format is cell-based. The essentials: as §1
For data set [19] the target is unchanged. The experiment in a line: Non-competitive inhibition of human NET expressed in COS-7 cells using [3H]-norepinephrine as substrate.

T2 sequence (Q01959 whole entry): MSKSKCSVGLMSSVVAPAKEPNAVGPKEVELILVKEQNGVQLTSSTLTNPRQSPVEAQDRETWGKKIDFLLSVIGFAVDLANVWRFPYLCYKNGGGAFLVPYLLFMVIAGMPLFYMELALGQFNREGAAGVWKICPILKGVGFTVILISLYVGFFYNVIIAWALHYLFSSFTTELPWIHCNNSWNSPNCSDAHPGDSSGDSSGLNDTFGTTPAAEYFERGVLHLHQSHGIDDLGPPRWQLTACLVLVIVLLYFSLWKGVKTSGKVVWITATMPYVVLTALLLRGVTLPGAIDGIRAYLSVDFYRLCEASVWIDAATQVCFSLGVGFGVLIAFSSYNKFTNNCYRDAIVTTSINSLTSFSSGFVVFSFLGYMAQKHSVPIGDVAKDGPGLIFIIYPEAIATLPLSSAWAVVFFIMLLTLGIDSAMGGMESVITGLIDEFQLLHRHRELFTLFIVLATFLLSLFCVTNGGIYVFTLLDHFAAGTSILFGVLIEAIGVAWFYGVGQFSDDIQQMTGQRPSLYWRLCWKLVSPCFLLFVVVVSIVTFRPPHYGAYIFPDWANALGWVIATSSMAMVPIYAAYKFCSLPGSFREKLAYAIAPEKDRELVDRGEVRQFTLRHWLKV
Chain of Excitatory amino acid transporter 2 (P43004 whole entry): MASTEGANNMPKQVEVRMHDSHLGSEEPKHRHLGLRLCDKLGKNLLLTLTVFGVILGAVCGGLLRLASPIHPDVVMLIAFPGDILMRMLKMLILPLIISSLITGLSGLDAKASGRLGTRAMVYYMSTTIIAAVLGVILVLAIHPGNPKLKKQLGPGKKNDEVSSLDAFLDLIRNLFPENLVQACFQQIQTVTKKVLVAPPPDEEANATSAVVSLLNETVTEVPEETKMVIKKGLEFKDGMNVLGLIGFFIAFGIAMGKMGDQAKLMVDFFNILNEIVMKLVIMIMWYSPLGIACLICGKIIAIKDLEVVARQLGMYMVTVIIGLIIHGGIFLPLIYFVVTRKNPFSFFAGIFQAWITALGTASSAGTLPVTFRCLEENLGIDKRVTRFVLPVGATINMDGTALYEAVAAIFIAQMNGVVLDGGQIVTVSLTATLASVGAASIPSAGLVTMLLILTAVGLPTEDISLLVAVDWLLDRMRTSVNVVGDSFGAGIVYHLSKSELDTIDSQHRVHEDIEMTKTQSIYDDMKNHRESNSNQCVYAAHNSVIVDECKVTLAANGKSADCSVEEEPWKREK
Chain of Excitatory amino acid transporter 1 (P43003 whole entry): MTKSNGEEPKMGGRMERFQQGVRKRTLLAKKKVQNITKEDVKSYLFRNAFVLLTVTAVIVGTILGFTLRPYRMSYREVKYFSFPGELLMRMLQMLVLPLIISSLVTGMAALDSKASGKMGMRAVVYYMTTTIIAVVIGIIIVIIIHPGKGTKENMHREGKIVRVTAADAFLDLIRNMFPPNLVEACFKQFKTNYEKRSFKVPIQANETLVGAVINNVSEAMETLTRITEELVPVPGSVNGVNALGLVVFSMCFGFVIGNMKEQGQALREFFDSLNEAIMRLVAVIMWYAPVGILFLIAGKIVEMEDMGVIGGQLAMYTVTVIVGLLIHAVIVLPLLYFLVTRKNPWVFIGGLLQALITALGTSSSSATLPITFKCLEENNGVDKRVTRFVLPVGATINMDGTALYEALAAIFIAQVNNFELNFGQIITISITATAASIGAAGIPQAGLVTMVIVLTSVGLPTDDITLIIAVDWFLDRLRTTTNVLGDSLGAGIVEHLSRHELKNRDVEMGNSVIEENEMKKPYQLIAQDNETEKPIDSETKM

The term IC50 denotes the concentration needed to halve the response being measured. For the compound `COC1OC[C@@H](Cc2ccc3c(c2)OCO3)[C@@H]1Cc1ccc2c(c1)OCO2` (stereo partly drawn) [(-)-O-METHYLCUBEBIN], the inhibition entry in data set [1] was “inactive”. Moreover, the concentration for half-maximal inhibition (IC50) in data set [2] was found to be 90.3 µM; in data set [3], 78.6 µM.

In [4], `O=C(O)C1=CCCN(CCON=C(c2ccccc2)c2ccccc2)C1` displayed an IC50 of 0.04 µM.

As to `O=C1OC[C@H](Cc2ccc3c(c2)OCO3)[C@H]1Cc1ccc2c(c1)OCO2` [HINOKININ], in data set [5], the Activity result is “Non-toxic”. Also, the result in data set [6], in data set [7] and in data set [8] was inactive. The outcome in data set [9] was Active. Besides, the inhibition entry in [10], in data set [11] and in data set [19] was “Active” throughout. Also, the 50% inhibitory concentration (IC50) in [12] is more than 500 µM; in data set [13] it was more than 500 µM; in data set [14] it was more than 100 µM; in data set [15] it was more than 500 µM; in [16], more than 500 µM; in data set [17], 20.6 µM. Also, the half-maximal inhibitory concentration (IC50) in data set [2] stood at 175 µM; in [18], 8.76 µM; in data set [3] it was 8.35 µM. The inhibition result in data set [3] was “Dose-dependent effect”.

In data set [4], `O=C(O)C1=CCCN(CCOC(c2ccc(C(F)(F)F)cc2)c2ccc(C(F)(F)F)cc2)C1` had an IC50 of 0.26 µM.

On to `O[C@H]1OC[C@H](Cc2ccc3c(c2)OCO3)[C@H]1Cc1ccc2c(c1)OCO2`, for which the figures for the 50% inhibitory concentration (IC50) in data set [2], in data set [18] and in data set [3] were more than 200 µM, more than 200 µM and 12 µM, respectively. In [3], the inhibition result was “Dose-dependent effect”.
